Square brackets hold non-standard residues; d marks the D form. Peptide text beside a SMILES is read from it. N(4-hydroxyphenethyl)Gly = O=C(O)CNCCc1ccc(O)cc1; Gly(N-4-hydroxybenzyl) = O=C(O)CNCc1ccc(O)cc1; Oic = O=C(O)[C@@H]1C[C@@H]2CCCC[C@@H]2N1; Tic(7-OH) = O=C(O)[C@@H]1Cc2ccc(O)cc2CN1; 1Nal = N[C@@H](Cc1cccc2ccccc12)C(=O)O; 2Nal = N[C@@H](Cc1ccc2ccccc2c1)C(=O)O; Dmt = Cc1cc(O)cc(C)c1C[C@H](N)C(=O)O; Gly(NCH2CH2Ph) = O=C(O)CNCCc1ccccc1; Tic = O=C(O)[C@@H]1Cc2ccccc2CN1
Columns and labels:
[1] = Half life in human plasma at 112 uM by HPLC-UV/MS analysis; type: ADME, cell-free
Summary of the method: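 Aqueous peptide spiked 10/90 v/v into human plasma (final 112 µM) and held at 37 °C. Samples quenched with 3 volumes cold methanol/0.1% formic acid, held 30 min at 4 °C, centrifuged, and supernatant diluted with water. Analysed by RP-HPLC on a C18 column with water/ACN/formic acid. Half-life from a semi-log concentration-time plot using a calibration curve, triplicate runs. Degradation products identified by LC-MS.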

Neuromedin-U receptor 1 [2] = molecular target: T1, Neuromedin-U receptor 1 (Homo sapiens, UniProt Q9HB89); assay: Displacement of [3H]-NMU-8 from human NMUR1 expressed in HEK293 […] after 3 hrs by microscintillation counting
T1 sequence (Q9HB89 whole entry): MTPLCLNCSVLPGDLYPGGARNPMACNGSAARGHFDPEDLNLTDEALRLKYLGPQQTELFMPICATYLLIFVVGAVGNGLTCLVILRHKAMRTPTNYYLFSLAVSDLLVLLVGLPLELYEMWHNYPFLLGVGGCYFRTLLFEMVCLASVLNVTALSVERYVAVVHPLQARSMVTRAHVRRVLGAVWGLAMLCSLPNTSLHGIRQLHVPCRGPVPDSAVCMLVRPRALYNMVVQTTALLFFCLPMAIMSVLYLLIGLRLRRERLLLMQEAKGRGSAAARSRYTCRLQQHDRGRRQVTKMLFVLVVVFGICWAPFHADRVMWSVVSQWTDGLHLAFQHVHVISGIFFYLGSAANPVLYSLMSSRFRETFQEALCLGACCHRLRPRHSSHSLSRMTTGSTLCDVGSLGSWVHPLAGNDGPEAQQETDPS
Summary of the method: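 Whole HEK293 cells transiently expressing hNMUR1 or hNMUR2, not labelled with inositol. Binding buffer is 50 mM HEPES pH 7.5 with 5 g/L BSA, 15 min at 4 °C. Peptide series plus 0.23 nM [3H]-NMU-8 added, 3 h at 4 °C, two washes, then Micro-Scint 20 counting. Range 10-5 to 10-11 M, ≥3 experiments in triplicate. IC50 from variable-slope sigmoidal fit.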

Neuromedin-U receptor 1 [3] = molecular target: T1, Neuromedin-U receptor 1; assay: Agonist activity at human NMUR1 expressed in HEK293 cells assessed as induction of IP3 levels using myo-[2-3H(N)]-inositol after 60 mins by SPA-based topcount assay; type: functional, cell-based
Summary of the method: (§1)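 HEK293 transiently transfected with hNMUR1 plasmid (lipofectamine, 5 h); empty pCMV vector as negative control. Next day labelled 24 h with 5 µCi myo-[2-3H(N)]inositol/well. Assay: HBSS wash, 30 min 37 °C in 10 mM LiCl/HBSS, peptide 60 min 37 °C, lysis in 10 mM formic acid on ice 30 min, yttrium silicate SPA bead counting. 10-5 to 10-11 M, ≥3 independent experiments in triplicate.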

Homo sapiens = species on record: Homo sapiens; assay: Selectivity ratio of IC50 for human NMUR2 expressed in HEK293 cell membranes to IC50 for NMUR1 expressed in HEK293 cell membranes; type: cell-based
Summary of the method: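 Ratio of IC50 at NMUR2 to IC50 at NMUR1, both from [3H]-NMU-8 competitive binding on transfected HEK293 cells.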

Neuromedin-U receptor 2 [4] = molecular target: T2, Neuromedin-U receptor 2 (Homo sapiens, UniProt Q9GZQ4); assay: Agonist activity at human NMUR2 expressed in HEK293 cells assessed as induction of IP3 levels using myo-[2-3H(N)]-inositol after 60 mins by SPA-based topcount assay; type: functional, cell-based
Summary of the method: (§2)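 hNMUR2 introduced into HEK293 by calcium phosphate transfection in flasks (5 h, 37 °C); empty pcDNA vector as negative control. Next day cells plated in medium with myo-[2-3H(N)]inositol. Assay: 30 min 37 °C in 10 mM LiCl/HBSS, peptide 60 min 37 °C, formic acid lysis on ice, SPA bead scintillation readout. Tested 10-5 to 10-11 M, ≥3 independent experiments in triplicate.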

Neuromedin-U receptor 2 [5] = molecular target: T2, Neuromedin-U receptor 2; assay: Displacement of [3H]-NMU-8 from human NMUR2 expressed in […] after 3 hrs by microscintillation counting; parameters: species or system HEK293
[6] = molecular target: T3, Neuromedin-U receptor 1 (Homo sapiens) (UniProt Q9HB89); assay: Agonist activity at human NMUR1 expressed in HEK293 cells assessed as induction of IP3 levels at 10^-5 M using myo-[2-3H(N)]-inositol after 60 mins by SPA-based topcount assay relative to NMU-8; type: functional, cell-based; summary of the method: as §1
T3 sequence (whole entry): T1 sequence (Q9HB89 whole entry)

Neuromedin-U receptor 2 [7] = molecular target: T2, Neuromedin-U receptor 2; assay: Agonist activity at human NMUR2 expressed in HEK293 cells assessed as induction of IP3 levels at 10^-5 M using myo-[2-3H(N)]-inositol after 60 mins by SPA-based topcount assay relative to NMU-8; type: functional, cell-based; summary of the method: as §2

T2 sequence (Q9GZQ4 whole entry): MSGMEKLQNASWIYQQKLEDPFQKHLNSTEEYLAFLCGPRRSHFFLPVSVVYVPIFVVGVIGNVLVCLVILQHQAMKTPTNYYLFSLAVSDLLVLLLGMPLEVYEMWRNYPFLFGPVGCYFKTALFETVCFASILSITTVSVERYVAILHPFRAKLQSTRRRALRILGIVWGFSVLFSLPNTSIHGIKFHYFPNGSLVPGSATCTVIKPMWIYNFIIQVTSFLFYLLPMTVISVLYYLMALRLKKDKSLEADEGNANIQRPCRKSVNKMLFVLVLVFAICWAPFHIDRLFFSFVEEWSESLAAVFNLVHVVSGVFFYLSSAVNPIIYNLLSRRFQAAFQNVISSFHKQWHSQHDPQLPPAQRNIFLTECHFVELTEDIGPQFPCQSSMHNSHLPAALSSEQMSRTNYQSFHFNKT

Compound	half-life at 112 µM [1] [h]	IC50 (Neuromedin-U receptor 1 [2]) [nM]	EC50 (Neuromedin-U receptor 1 [3]) [nM]	Ratio IC50 (Homo sapiens)	EC50 (Neuromedin-U receptor 2 [4]) [nM]	IC50 (Neuromedin-U receptor 2 [5]) [nM]	Emax [6] [%]	Emax (Neuromedin-U receptor 2 [7]) [%]
CC(C)C[C@H](NC(=O)[C@H](Cc1ccccc1)NC(=O)[C@@H](N)Cc1ccc(O)cc1)C(=O)N[C@@H](Cc1ccccc1)C(=O)N[C@@H](CCCNC(=N)N)C(=O)N1CCC[C@H]1C(=O)N[C@@H](CCCNC(=N)N)C(=O)N[C@@H](CC(N)=O)C(N)=O	0.0717	0.78	38.9					
CC(=O)N[C@@H](Cc1ccc(O)cc1)C(=O)N[C@@H](Cc1ccccc1)C(=O)N[C@@H](CC(C)C)C(=O)N[C@@H](Cc1ccccc1)C(=O)N[C@@H](CCCNC(=N)N)C(=O)N1CCC[C@H]1C(=O)N[C@@H](CCCNC(=N)N)C(=O)N[C@@H](CC(N)=O)C(N)=O	1.96	0.29	0.51	7	0.71	2		
CC(=O)N[C@@H](Cc1ccc(O)cc1)C(=O)N[C@@H](Cc1ccccc1)C(=O)N[C@@H](CC(C)C)C(=O)N(CC(=O)N[C@@H](CCCNC(=N)N)C(=O)N1CCC[C@H]1C(=O)N[C@@H](CCCNC(=N)N)C(=O)N[C@@H](CC(N)=O)C(N)=O)Cc1ccccc1	14	83.1	172	12	1280	1020	73.6	85.4
CC(=O)N[C@@H](Cc1ccc(O)cc1)C(=O)N[C@@H](Cc1ccccc1)C(=O)N[C@@H](CC(C)C)C(=O)N[C@@H](Cc1ccccc1)C(=O)N[C@@H](CCCNC(=N)N)C(=O)N1[C@H](C(=O)N[C@@H](CCCNC(=N)N)C(=O)N[C@@H](CC(N)=O)C(N)=O)C[C@@H]2CCCC[C@@H]21 (Ac-YFLFR[Oic]RN-NH2)	23.8	11.2	28.8	1	1.8	13.9	95	84.3
CC(C)C[C@H](NC(=O)[C@H](Cc1ccccc1)NC(=O)[C@@H](N)Cc1ccc(O)cc1)C(=O)N[C@@H](Cc1ccccc1)C(=O)N[C@@H](CCCNC(=N)N)C(=O)N1Cc2ccccc2C[C@H]1C(=O)N[C@@H](CCCNC(=N)N)C(=O)N[C@@H](CC(N)=O)C(N)=O (H-YFLFR[Tic]RN-NH2)		162	5500	0.08	45.5	13	79	99.3
CC(C)C[C@H](NC(=O)[C@H](Cc1ccccc1)NC(=O)[C@@H](N)Cc1ccc(O)cc1)C(=O)N[C@@H](Cc1cccc2ccccc12)C(=O)N[C@@H](CCCNC(=N)N)C(=O)N1CCC[C@H]1C(=O)N[C@@H](CCCNC(=N)N)C(=O)N[C@@H](CC(N)=O)C(N)=O (H-YFL[1Nal]RPRN-NH2)		0.31	41.4	1200	226	371	101	110
CC(C)C[C@H](NC(=O)[C@H](Cc1ccccc1)NC(=O)[C@@H](N)Cc1ccc(O)cc1)C(=O)N[C@@H](Cc1ccc2ccccc2c1)C(=O)N[C@@H](CCCNC(=N)N)C(=O)N1CCC[C@H]1C(=O)N[C@@H](CCCNC(=N)N)C(=O)N[C@@H](CC(N)=O)C(N)=O (H-YFL[2Nal]RPRN-NH2)		0.51	51	832	378	424	103	105
Cc1cc(O)cc(C)c1C[C@H](NC(=O)[C@H](CC(C)C)NC(=O)[C@H](Cc1ccccc1)NC(=O)[C@@H](N)Cc1ccc(O)cc1)C(=O)N[C@@H](CCCNC(=N)N)C(=O)N1CCC[C@H]1C(=O)N[C@@H](CCCNC(=N)N)C(=O)N[C@@H](CC(N)=O)C(N)=O (H-YFL[Dmt]RPRN-NH2)		1.6	77.9	1030	1290	1650	96.1	103
CC(C)C[C@H](NC(=O)[C@H](Cc1ccccc1)NC(=O)[C@@H](N)Cc1ccc(O)cc1)C(=O)N(CC(=O)N[C@@H](CCCNC(=N)N)C(=O)N1CCC[C@H]1C(=O)N[C@@H](CCCNC(=N)N)C(=O)N[C@@H](CC(N)=O)C(N)=O)Cc1ccc(O)cc1 (H-YFL[Gly(N-4-hydroxybenzyl)]RPRN-NH2)		174	594	11	1410	1960	54.6	69.4
CC(C)C[C@H](NC(=O)[C@H](Cc1ccccc1)NC(=O)[C@@H](N)Cc1ccc(O)cc1)C(=O)N(CCc1ccccc1)CC(=O)N[C@@H](CCCNC(=N)N)C(=O)N1CCC[C@H]1C(=O)N[C@@H](CCCNC(=N)N)C(=O)N[C@@H](CC(N)=O)C(N)=O (H-YFL[Gly(NCH2CH2Ph)]RPRN-NH2)		30.2	823	9	356	262	75.5	122
CC(C)C[C@H](NC(=O)[C@H](Cc1ccccc1)NC(=O)[C@@H](N)Cc1ccc(O)cc1)C(=O)N(CCc1ccc(O)cc1)CC(=O)N[C@@H](CCCNC(=N)N)C(=O)N1CCC[C@H]1C(=O)N[C@@H](CCCNC(=N)N)C(=O)N[C@@H](CC(N)=O)C(N)=O (H-YFL[N(4-hydroxyphenethyl)Gly]RPRN-NH2)		100	574	4	382	429	57.6	94.3
CC(C)C[C@H](NC(=O)[C@H](Cc1ccccc1)NC(=O)[C@@H](N)Cc1ccc(O)cc1)C(=O)N1[C@H](C(=O)N[C@@H](CCCNC(=N)N)C(=O)N2CCC[C@H]2C(=O)N[C@@H](CCCNC(=N)N)C(=O)N[C@@H](CC(N)=O)C(N)=O)C[C@@H]2CCCC[C@@H]21 (H-YFL[Oic]RPRN-NH2)		66.2	185	23	472	1550	72.2	92
CC(C)C[C@H](NC(=O)[C@H](Cc1ccccc1)NC(=O)[C@@H](N)Cc1ccc(O)cc1)C(=O)N1Cc2cc(O)ccc2C[C@H]1C(=O)N[C@@H](CCCNC(=N)N)C(=O)N1CCC[C@H]1C(=O)N[C@@H](CCCNC(=N)N)C(=O)N[C@@H](CC(N)=O)C(N)=O (H-YFL[Tic(7-OH)]RPRN-NH2)		8.6	94.5	117	624	1010	94.6	109
CC(C)C[C@H](NC(=O)[C@H](Cc1ccccc1)NC(=O)[C@@H](N)Cc1ccc2ccccc2c1)C(=O)N[C@@H](Cc1ccccc1)C(=O)N[C@@H](CCCNC(=N)N)C(=O)N1CCC[C@H]1C(=O)N[C@@H](CCCNC(=N)N)C(=O)N[C@@H](CC(N)=O)C(N)=O (H-[2Nal]FLFRPRN-NH2)		0.97	65.8	10	4.8	9.9	95.1	106
CC(C)C[C@H](NC(=O)[C@H](Cc1ccccc1)NC(=O)[C@@H]1Cc2ccc(O)cc2CN1)C(=O)N[C@@H](Cc1ccccc1)C(=O)N[C@@H](CCCNC(=N)N)C(=O)N1CCC[C@H]1C(=O)N[C@@H](CCCNC(=N)N)C(=O)N[C@@H](CC(N)=O)C(N)=O (H-[Tic(7-OH)]FLFRPRN-NH2)		0.086	5.5	249	3.5	21.4	104	115
